According to ChEMBL document CHEMBL4371064, “Erythrofordins D and E, two new cassaine-type diterpenes from Erythrophleum suaveolens” (2019):

Tests used:
Assay type in all cases: functional
CCRF-CEM = experiment: Growth inhibition of human CCRF-CEM cells incubated for 48 hrs by sulforhodamine B assay
Outline: (§1)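 Run in the NCI-60 human tumour cell line panel with dose-response testing. GI50 was determined for each cell line from its dose-response data.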

HOP-92 = experiment: Growth inhibition of human HOP92 cells incubated for 48 hrs by sulforhodamine B assay; conditions: HOP-92, 48 h; outline: as §1
NCI-H226 = experiment: Growth inhibition of human NCI-H226 cells incubated for 48 hrs by sulforhodamine B assay; conditions: NCI-H226, 48 h; outline: as §1
COLO 205 = experiment: Growth inhibition of human COLO205 cells incubated for 48 hrs by sulforhodamine B assay; conditions: COLO 205, 48 h; outline: as §1
HCT-116 = experiment: Growth inhibition of human HCT116 cells incubated for 48 hrs by sulforhodamine B assay; conditions: HCT-116, 48 h; outline: as §1
HCT-15 = experiment: Growth inhibition of human HCT15 cells incubated for 48 hrs by sulforhodamine B assay; conditions: HCT-15, 48 h; outline: as §1
HT-29 = experiment: Growth inhibition of human HT-29 cells incubated for 48 hrs by sulforhodamine B assay; conditions: HT-29, 48 h; outline: as §1
SW-620 = experiment: Growth inhibition of human SW620 cells incubated for 48 hrs by sulforhodamine B assay; conditions: SW-620, 48 h
Outline: (§2)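 Tested in the NCI 60-human-tumour-cell-line screen using the five-dose format. GI₅₀ was derived from each cell line's dose-response. TGI and LC₅₀ were derived from the same dose-response data.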

SF-539 = experiment: Growth inhibition of human SF539 cells incubated for 48 hrs by sulforhodamine B assay; conditions: SF-539, 48 h; outline: as §1
SNB-19 = experiment: Growth inhibition of human SNB19 cells incubated for 48 hrs by sulforhodamine B assay; conditions: SNB-19, 48 h; outline: as §1
SNB-75 = experiment: Growth inhibition of human SNB75 cells incubated for 48 hrs by sulforhodamine B assay; conditions: SNB-75, 48 h; outline: as §1
LOX IMVI = experiment: Growth inhibition of human LOXIMVI cells incubated for 48 hrs by sulforhodamine B assay; outline: as §1
Malme-3M = experiment: Growth inhibition of human MALME-3M cells incubated for 48 hrs by sulforhodamine B assay; outline: as §1
SK-MEL-2 = experiment: Growth inhibition of human SK-MEL-2 cells incubated for 48 hrs by sulforhodamine B assay; conditions: SK-MEL-2, 48 h; outline: as §1
SK-MEL-5 = experiment: Growth inhibition of human SK-MEL-5 cells incubated for 48 hrs by sulforhodamine B assay; conditions: SK-MEL-5, 48 h; outline: as §1
UACC-257 = experiment: Growth inhibition of human UACC257 cells incubated for 48 hrs by sulforhodamine B assay; conditions: UACC-257, 48 h; outline: as §2
UACC-62 = experiment: Growth inhibition of human UACC62 cells incubated for 48 hrs by sulforhodamine B assay; conditions: UACC-62, 48 h; outline: as §2
IGROV-1 = experiment: Growth inhibition of human IGROV1 cells incubated for 48 hrs by sulforhodamine B assay; conditions: IGROV-1, 48 h; outline: as §1
OVCAR-3 = experiment: Growth inhibition of human OVCAR3 cells incubated for 48 hrs by sulforhodamine B assay; conditions: OVCAR-3, 48 h; outline: as §1
OVCAR-4 = experiment: Growth inhibition of human OVCAR4 cells incubated for 48 hrs by sulforhodamine B assay; conditions: OVCAR-4, 48 h; outline: as §1
SK-OV-3 = experiment: Growth inhibition of human SKOV3 cells incubated for 48 hrs by sulforhodamine B assay; conditions: SK-OV-3, 48 h; outline: as §1
786-0 = experiment: Growth inhibition of human 786-0 cells incubated for 48 hrs by sulforhodamine B assay; conditions: 786-0, 48 h; outline: as §1
A498 = experiment: Growth inhibition of human A498 cells incubated for 48 hrs by sulforhodamine B assay; conditions: A498, 48 h
Outline: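 Run within the NCI-60 human tumour cell line panel as a dose-response screen. For each cell line the readouts are GI50, TGI and LC50. Per-line log values also feed a mean-graph analysis, in which the arithmetic mean of the log values across all lines is subtracted from each line's log value.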

ACHN = experiment: Growth inhibition of human ACHN cells incubated for 48 hrs by sulforhodamine B assay; outline: as §1
SN12C = experiment: Growth inhibition of human SN12C cells incubated for 48 hrs by sulforhodamine B assay; outline: as §1
TK-10 = experiment: Growth inhibition of human TK10 cells incubated for 48 hrs by sulforhodamine B assay; conditions: TK-10, 48 h; outline: as §2
MDA-MB-231 = experiment: Growth inhibition of human MDA-MB-231 cells incubated for 48 hrs by sulforhodamine B assay; conditions: MDA-MB-231, 48 h; outline: as §1
Hs-578T = experiment: Growth inhibition of human Hs578T cells incubated for 48 hrs by sulforhodamine B assay; outline: as §1
BT-549 = experiment: Growth inhibition of human BT549 cells incubated for 48 hrs by sulforhodamine B assay; conditions: BT-549, 48 h; outline: as §1
MDA-MB-468 = experiment: Growth inhibition of human MDA-MB-468 cells incubated for 48 hrs by sulforhodamine B assay; conditions: MDA-MB-468, 48 h; outline: as §1
[1] = read-out: pLC50 (the source's name) (converted)

COC(=O)/C=C1\CC[C@H]2[C@@H](CC(=O)[C@H]3C(C)(C)[C@@H](O)CC[C@]23C)[C@H]1C
GI50 (CCRF-CEM): 1.15 µM
LC50 (CCRF-CEM): > 34.7 µM
TGI (CCRF-CEM; read-out: pTGI (converted)): 7.59 µM
GI50 (HOP-92): 5.75 µM
LC50 (HOP-92): > 34.7 µM
TGI (HOP-92; read-out: pTGI (converted)): 23.4 µM
GI50 (NCI-H226): 4.79 µM
LC50 (NCI-H226): 25.1 µM
TGI (NCI-H226; read-out: pTGI (converted)): 11 µM
GI50 (COLO 205): 10.5 µM
LC50 (COLO 205): > 34.7 µM
TGI (COLO 205; read-out: pTGI (converted)): > 34.7 µM
GI50 (HCT-116): 1.41 µM
LC50 (HCT-116): > 34.7 µM
TGI (HCT-116; read-out: pTGI (converted)): 6.31 µM
GI50 (HCT-15): 4.07 µM
LC50 (HCT-15): 30.2 µM
TGI (HCT-15; read-out: pTGI (converted)): 11 µM
GI50 (HT-29): 2.24 µM
CC50 (HT-29; [1]): > 34.7 µM
TGI (HT-29; read-out: pTGI (converted)): 10.7 µM
GI50 (SW-620): 1.74 µM
LC50 (SW-620): > 34.7 µM
TGI (SW-620; read-out: pTGI (converted)): 10 µM
GI50 (SF-539): 1.35 µM
LC50 (SF-539): 16.2 µM
TGI (SF-539; read-out: pTGI (converted)): 5.5 µM
GI50 (SNB-19): 9.33 µM
LC50 (SNB-19): > 34.7 µM
TGI (SNB-19; read-out: pTGI (converted)): > 34.7 µM
GI50 (SNB-75): 1.1 µM
LC50 (concentration killing 50% of cells) (SNB-75): 23.4 µM
TGI (SNB-75; read-out: pTGI (converted)): 6.46 µM
GI50 (LOX IMVI): 2 µM
LC50 (LOX IMVI): > 34.7 µM
TGI (LOX IMVI; read-out: pTGI (converted)): 9.55 µM
GI50 (Malme-3M): 1.48 µM
LC50 (Malme-3M): 24.5 µM
TGI (Malme-3M; read-out: pTGI (converted)): 7.08 µM
GI50 (SK-MEL-2): 7.41 µM
LC50 (concentration killing 50% of cells) (SK-MEL-2): > 34.7 µM
TGI (SK-MEL-2; read-out: pTGI (converted)): 28.8 µM
GI50 (SK-MEL-5): 1.29 µM
LC50 (SK-MEL-5): 25.7 µM
TGI (SK-MEL-5; read-out: pTGI (converted)): 5.75 µM
GI50 (UACC-257): 6.03 µM
LC50 (UACC-257): > 34.7 µM
TGI (UACC-257; read-out: pTGI (converted)): 16.2 µM
GI50 (UACC-62): 5.62 µM
LC50 (UACC-62): > 34.7 µM
TGI (UACC-62; read-out: pTGI (converted)): 16.6 µM
GI50 (IGROV-1): 3.8 µM
LC50 (IGROV-1): > 34.7 µM
TGI (IGROV-1; read-out: pTGI (converted)): 22.4 µM
GI50 (OVCAR-3): 1.32 µM
LC50 (OVCAR-3): 21.4 µM
TGI (OVCAR-3; read-out: pTGI (converted)): 4.9 µM
GI50 (OVCAR-4): 3.72 µM
LC50 (OVCAR-4): > 34.7 µM
TGI (OVCAR-4; read-out: pTGI (converted)): 12.3 µM
GI50 (SK-OV-3): 8.51 µM
LC50 (SK-OV-3): > 34.7 µM
TGI (SK-OV-3; read-out: pTGI (converted)): 22.9 µM
GI50 (786-0): 1.12 µM
LC50 (786-0): 24.5 µM
TGI (786-0; read-out: pTGI (converted)): 4.27 µM
LC50 (A498): > 34.7 µM
TGI (A498; read-out: pTGI (converted)): 14.8 µM
GI50 (ACHN): 0.794 µM
LC50 (ACHN): 10 µM
TGI (ACHN; read-out: pTGI (converted)): 2.19 µM
GI50 (SN12C): 1.1 µM
LC50 (SN12C): > 34.7 µM
TGI (SN12C; read-out: pTGI (converted)): 5.89 µM
GI50 (TK-10): 1.48 µM
LC50 (lethal concentration killing 50% of cells) (TK-10): > 34.7 µM
TGI (TK-10; read-out: pTGI (converted)): 7.94 µM
GI50 (MDA-MB-231): 10.2 µM
LC50 (MDA-MB-231): > 34.7 µM
TGI (MDA-MB-231; read-out: pTGI (converted)): > 34.7 µM
GI50 (Hs-578T): 0.955 µM
LC50 (Hs-578T): > 34.7 µM
TGI (Hs-578T; read-out: pTGI (converted)): 3.39 µM
GI50 (BT-549): 1.26 µM
LC50 (BT-549): > 34.7 µM
TGI (BT-549; read-out: pTGI (converted)): 5.5 µM
GI50 (MDA-MB-468): 10 µM
CC50 (MDA-MB-468; [1]): > 34.7 µM
TGI (MDA-MB-468; read-out: pTGI (converted)): > 34.7 µM
